Data on twelve compounds can be found in ChEMBL document CHEMBL1157649, “Cytotoxic 2-benzylidene-6-(nitrobenzylidene)cyclohexanones which display substantially greater toxicity for neoplasms than non-malignant cells” (Bioorg Med Chem, 2010).

The source made the active and inactive calls. No cut-off for these calls is given here.

A short description of data set [1]: Cytotoxicity against human HPLF cells after 24 hrs. Type of data set: cell-based. Conditions: for CC50 at 24 h: HPLF cells; for CC50: hplf, 24 h. In short, it runs like this:
(§1)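 Cells (HGF gingival fibroblasts, HPC pulp cells, HPLF periodontal ligament fibroblasts, HSC-2 and HSC-4 squamous carcinoma, HL-60 promyelocytic leukemia) were exposed to graded concentrations for 24 h, up to a maximum of 400 μM. CC50 is the concentration reducing viable cell number by 50%, taken from dose–response curves. Values are from duplicate determinations differing by less than 5%.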

Data set [2] has as its system HSC-2. Nature of the data set: Selectivity index, ratio of CC50 for human normal cells to CC50 for human HSC2 cells. Type of data set: functional. In short, it runs like this: (§2)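 The index is the average CC50 toward the three normal cell types (HGF, HPC, HPLF) divided by the CC50 toward the indicated malignant line.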
Data set [3] relates to HSC-2. Nature of the data set: Cytotoxicity against human HSC2 cells after 24 hrs. Type of data set: functional. Conditions: HSC-2, 24 h. In short, it runs like this:
as §1

Data set [4] has as its system HL-60. Nature of the data set: Selectivity index, ratio of CC50 for human normal cells to CC50 for human HL60 cells. Type of data set: functional. In short, it runs like this: as §2
A short description of data set [5]: Cytotoxicity against human HGF cells after 24 hrs. Type of data set: cell-based. Conditions: for CC50 at 24 h: HGF cells; for CC50: hgf, 24 h. In short, it runs like this:
as §1

Data set [6] relates to Mus musculus. Nature of the data set: Toxicity in mouse assessed as induction of mortality at 30 to 300 mg/kg, ip. Conditions: in vivo. More on the design: dose 30-300 mg/kg, route intraperitoneal. Type of data set: organism-based.
Data set [7] is described as follows: Partition coefficient, log P of the compound. Type of data set: physicochemical. Particulars: octanol/water.
In data set [8] the test system is Mus musculus. Nature of the data set: Neurotoxicity in mouse assessed at 30 to 300 mg/kg, ip after 4 hrs. Type of data set: toxicity, organism-based. More on the design: dose 30-300 mg/kg, route intraperitoneal. Particulars: in vivo. In short, it runs like this: (§3)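 Mice received 30, 100 or 300 mg/kg intraperitoneally and were examined at 0.5 and 4 h for mortality and neurological deficit, following NINDS screening protocols. Results were recorded as the number of mice showing a deficit over the number treated per dose.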

In data set [9] the test system is HSC-4. Nature of the data set: Cytotoxicity against human HSC4 cells after 24 hrs. Type of data set: functional. Conditions: HSC-4, 24 h. Summed up: as §1
For data set [10], the system named is Mus musculus. Nature of the data set: Neurotoxicity in mouse assessed at 30 to 300 mg/kg, ip after 0.5 hrs. Particulars: in vivo. Type of data set: toxicity, organism-based. More on the design: dose 30-300 mg/kg, route intraperitoneal. Summed up: as §3
The subject of data set [11] is HL-60. Nature of the data set: Cytotoxicity against human HL60 cells after 24 hrs. Type of data set: functional. Conditions: HL-60, 24 h. Summed up:
as §1

The nature of data set [12]: Cytotoxicity against human HPC cells after 24 hrs. Type of data set: cell-based. Conditions: for CC50 at 24 h: HPC cells; for CC50: hpc, 24 h. Summed up: as §1
Data set [13] concerns HSC-4. Nature of the data set: Selectivity index, ratio of CC50 for human normal cells to CC50 for human HSC4 cells. Type of data set: functional. In short, it runs like this:
as §2

The species named for data set [14] is Mus musculus. Nature of the data set: Toxicity in mouse. Type of data set: organism-based. Particulars: in vivo. In short, it runs like this: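 Neurotoxicity was recorded as the number of affected mice per number treated at each dose. Testing was run under National Institute of Neurological Disorders and Stroke screening protocols.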
Data set [15] relates to HSC-2. Nature of the data set: Induction of apoptosis in human HSC2 cells assessed as caspase-3 activation. Type of data set: functional, cell-based. Summed up:
(§4)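 HL-60 and HSC-2 cells were incubated with compound for 5 h, then caspase-3 activation was measured. The positive control was UV irradiation (6 J/m²/min for 1 min) followed by 3 h incubation. Bars show mean ± SD, n = 3.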

Data set [16] has as its system HL-60. Nature of the data set: Induction of apoptosis in human HL60 cells assessed as caspase-3 activation. Type of data set: functional, cell-based. Summed up: as §4
In data set [17] the test system is HL-60. Nature of the data set: Induction of internucleosomal DNA fragmentation in human HL60 cells after 6 hrs. Type of data set: functional, cell-based. Summed up:
(§5)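 HL-60 and HSC-2 cells were incubated with compound for 6 h. Internucleosomal DNA fragmentation was then examined against a DNA molecular-weight marker.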

Data set [18] has as its system HSC-2. Nature of the data set: Induction of internucleosomal DNA fragmentation in human HSC2 cells after 6 hrs. Type of data set: functional, cell-based. Summed up:
as §5

The term CC50 denotes the concentration that lowers cell viability or growth by half. The low end stands for greater toxicity to the cells, the high end for lower toxicity to the cells. A word on the logP: it is a log measure of how a compound divides between an organic and an aqueous phase. A low value points to a more hydrophilic compound. Regarding `COc1ccc(/C=C2\CCC/C(=C\c3ccc([N+](=O)[O-])cc3)C2=O)cc1`, the CC50 at 24 h in data set [1], in data set [5] and in data set [12] was greater than 400 µM each time. In addition, the “Selectivity Index” value in the data set with HSC-2 [2], in the data set with HL-60 [4] and in the data set on HSC-4 [13] was 1 each time. Also, the CC50 in the data set on HSC-2 [3], with HSC-4 [9] and in the data set on HL-60 [11] was greater than 400 µM in each case. In addition, the Activity entry in the data set on Mus musculus [6], in the data set with Mus musculus [8] and in the data set on Mus musculus [10] was “Non-toxic” in each case. Also, in [7], the logP was 4.98.

Turning to `O=C1/C(=C/c2ccccc2)CCC/C1=C\c1ccc([N+](=O)[O-])cc1`, the CC50 was determined as 282 µM in data set [1]; 4.9 µM in the data set with HSC-2 [3]; 371 µM in data set [5]; 9.2 µM in the data set with HSC-4 [9]; 20 µM in the data set on HL-60 [11]; 123 µM in data set [12]. The “Selectivity Index” value was 53 with HSC-2 [2], 13 in the data set with HL-60 [4] and 28 with HSC-4 [13]. Besides, the Activity entry in the data set with Mus musculus [6], in the data set with Mus musculus [8] and in the data set on Mus musculus [10] was “Non-toxic” throughout. In addition, the logP in data set [7] came out at 4.93.

`O=C1/C(=C/c2ccc(Cl)cc2)CCC/C1=C\c1ccc([N+](=O)[O-])cc1`: the half-maximal cytotoxic concentration (CC50) at 24 h in data set [1] worked out at 332 µM; in data set [5], 191 µM; in [12], 345 µM. Also, the “Selectivity Index” value in the data set on HSC-2 [2] was 193; in the data set on HL-60 [4], 71; in the data set on HSC-4 [13], 107. Moreover, the CC50 with HSC-2 [3] was 1.5 µM; with HSC-4 [9], 2.7 µM; in the data set with HL-60 [11], 4.1 µM. Moreover, the Activity entry with Mus musculus [6], in the data set on Mus musculus [8] and with Mus musculus [10] was “Non-toxic” each time. In data set [7], the logP was 5.6.

In turn, `N[C@@H](Cc1ccc(N(CCCl)CCCl)cc1)C(=O)O` came in with an Activity in the data set filed under Mus musculus [14] of 4 mg/kg.

In the case of `O=C1/C(=C/c2ccc(Cl)cc2)CCC/C1=C\c1ccccc1[N+](=O)[O-]`, the 50% cytotoxic concentration (CC50) is greater than 400 µM in data set [1]; 3.7 µM with HSC-2 [3]; greater than 400 µM in data set [5]; 6.1 µM in the data set with HSC-4 [9]; 7.6 µM in the data set on HL-60 [11]; 400 µM in data set [12]. Also, the “Selectivity Index” value in the data set with HSC-2 [2] was greater than 108; in the data set with HL-60 [4], greater than 53; in the data set on HSC-4 [13] it was greater than 66. Besides, the result in the data set with HSC-2 [15] and with HSC-2 [18] was inactive. Besides, the result in the data set with HL-60 [16] and with HL-60 [17] was Active. For the same compound, the Activity result with Mus musculus [6] is “Non-toxic”. The same compound gave a logP in [7] of 5.38.

With `COc1cc(/C=C2\CCC/C(=C\c3cccc([N+](=O)[O-])c3)C2=O)cc(OC)c1OC`, the CC50 was greater than 400 µM in data set [1]; 73 µM with HSC-2 [3]; 336 µM in data set [5]; 92 µM with HSC-4 [9]; 59 µM in the data set on HL-60 [11]; greater than 400 µM in [12]. Besides, the “Selectivity Index” value in the data set with HSC-2 [2] is recorded as greater than 5.2; in the data set on HL-60 [4], greater than 6.4; with HSC-4 [13] it was greater than 4.1. Also, the Activity result in the data set with Mus musculus [6], in the data set on Mus musculus [8] and with Mus musculus [10] was “Non-toxic” throughout. In addition, the logP in data set [7] amounted to 4.53.

Turning to `COc1cc(/C=C2\CCC/C(=C\c3ccccc3[N+](=O)[O-])C2=O)cc(OC)c1OC`, the CC50 in data set [1] came to 79 µM; in the data set on HSC-2 [3], 5.9 µM; in data set [5], 44 µM; in the data set on HSC-4 [9], 6.5 µM; with HL-60 [11], 3 µM; in data set [12] it was 35 µM. Moreover, the “Selectivity Index” value with HSC-2 [2] was determined as 9; in the data set on HL-60 [4] it was 18; in the data set with HSC-4 [13], 8.2. Moreover, the Activity result in the data set on Mus musculus [6], in the data set on Mus musculus [8] and in the data set on Mus musculus [10] was “Non-toxic” each time. The compound further displayed a logP in data set [7] of 4.33.

On to `COc1ccc(/C=C2\CCC/C(=C\c3ccc([N+](=O)[O-])cc3)C2=O)c(OC)c1OC`, for which the half-maximal cytotoxic concentration (CC50) (in [1]; with HSC-2 [3]; in data set [5]; in the data set with HSC-4 [9]; in the data set on HL-60 [11]; in data set [12]) was greater than 400 µM throughout. Moreover, the “Selectivity Index” value in the data set on HSC-2 [2], with HL-60 [4] and in the data set on HSC-4 [13] was 1 in each case. Besides, the Activity result in the data set with Mus musculus [6], in the data set on Mus musculus [8] and with Mus musculus [10] was “Non-toxic” throughout.

In the case of `COc1cc(OC)c(/C=C2\CCC/C(=C\c3ccc([N+](=O)[O-])cc3)C2=O)c(OC)c1`, the CC50 in data set [1] was greater than 400 µM; in the data set with HSC-2 [3], greater than 400 µM; in data set [5] it was greater than 400 µM; with HSC-4 [9] it was greater than 400 µM; in the data set with HL-60 [11] it was 11 µM; in data set [12], greater than 400 µM. For the same compound, the “Selectivity Index” value in the data set on HSC-2 [2] is 1; with HL-60 [4], greater than 36; in the data set with HSC-4 [13] it was 1. For the same compound, the Activity result with Mus musculus [6], with Mus musculus [8] and in the data set with Mus musculus [10] was “Non-toxic” in each case.

With `COc1ccc(/C=C2\CCC/C(=C\c3ccccc3[N+](=O)[O-])C2=O)cc1`, the CC50 is 386 µM in data set [1]; 11 µM in the data set with HSC-2 [3]; greater than 400 µM in data set [5]; 24 µM in the data set on HSC-4 [9]; 26 µM in the data set with HL-60 [11]; greater than 400 µM in data set [12]. For the same compound, the Activity result in the data set on Mus musculus [6], in the data set on Mus musculus [8] and in the data set on Mus musculus [10] was “Non-toxic” in each case. In data set [7], this compound gave a logP of 4.76.

With `O=C1/C(=C/c2ccccc2)CCC/C1=C\c1ccccc1[N+](=O)[O-]`, the CC50 stood at 26 µM in data set [1]; 3.8 µM in the data set on HSC-2 [3]; 93 µM in [5]; 3.2 µM with HSC-4 [9]; 3.7 µM in the data set with HL-60 [11]; 16 µM in [12]. Further, the “Selectivity Index” value in the data set on HSC-2 [2] worked out at 12; with HL-60 [4], 12; in the data set with HSC-4 [13], 14. Also, the Activity result with Mus musculus [6], in the data set on Mus musculus [8] and in the data set on Mus musculus [10] was “Non-toxic” each time. In [7], this compound had a logP of 4.7.

In the case of `Cc1ccc(/C=C2\CCC/C(=C\c3cccc([N+](=O)[O-])c3)C2=O)cc1`, the CC50 in data set [1] was greater than 400 µM; with HSC-2 [3] it was 17 µM; in data set [5] it was greater than 400 µM; in the data set on HSC-4 [9], 45 µM; in the data set on HL-60 [11], 38 µM; in data set [12], 192 µM. Moreover, the entries for the “Selectivity Index” value with HSC-2 [2], in the data set on HL-60 [4] and in the data set with HSC-4 [13] were greater than 20, greater than 8.7 and greater than 7.4, respectively. Besides, the Activity entry in the data set with Mus musculus [6], in the data set with Mus musculus [8] and with Mus musculus [10] was “Non-toxic” each time. Further, in [7], the logP was 5.35.
